# Columns and labels:
# [1] = molecular target: T1, Protein deacetylase HDAC6 (Homo sapiens, UniProt Q9UBN7); assay: Inhibition of recombinant human full-length N-terminal GST-tagged HDAC6 expressed in baculovirus infected Sf9 insect cells using Boc-Lys(Ac)-AMC as substrate preincubated for 5 mins followed by substrate addition and measured after 30 mins by fluorescence assay
# T1 sequence (Q9UBN7 whole entry): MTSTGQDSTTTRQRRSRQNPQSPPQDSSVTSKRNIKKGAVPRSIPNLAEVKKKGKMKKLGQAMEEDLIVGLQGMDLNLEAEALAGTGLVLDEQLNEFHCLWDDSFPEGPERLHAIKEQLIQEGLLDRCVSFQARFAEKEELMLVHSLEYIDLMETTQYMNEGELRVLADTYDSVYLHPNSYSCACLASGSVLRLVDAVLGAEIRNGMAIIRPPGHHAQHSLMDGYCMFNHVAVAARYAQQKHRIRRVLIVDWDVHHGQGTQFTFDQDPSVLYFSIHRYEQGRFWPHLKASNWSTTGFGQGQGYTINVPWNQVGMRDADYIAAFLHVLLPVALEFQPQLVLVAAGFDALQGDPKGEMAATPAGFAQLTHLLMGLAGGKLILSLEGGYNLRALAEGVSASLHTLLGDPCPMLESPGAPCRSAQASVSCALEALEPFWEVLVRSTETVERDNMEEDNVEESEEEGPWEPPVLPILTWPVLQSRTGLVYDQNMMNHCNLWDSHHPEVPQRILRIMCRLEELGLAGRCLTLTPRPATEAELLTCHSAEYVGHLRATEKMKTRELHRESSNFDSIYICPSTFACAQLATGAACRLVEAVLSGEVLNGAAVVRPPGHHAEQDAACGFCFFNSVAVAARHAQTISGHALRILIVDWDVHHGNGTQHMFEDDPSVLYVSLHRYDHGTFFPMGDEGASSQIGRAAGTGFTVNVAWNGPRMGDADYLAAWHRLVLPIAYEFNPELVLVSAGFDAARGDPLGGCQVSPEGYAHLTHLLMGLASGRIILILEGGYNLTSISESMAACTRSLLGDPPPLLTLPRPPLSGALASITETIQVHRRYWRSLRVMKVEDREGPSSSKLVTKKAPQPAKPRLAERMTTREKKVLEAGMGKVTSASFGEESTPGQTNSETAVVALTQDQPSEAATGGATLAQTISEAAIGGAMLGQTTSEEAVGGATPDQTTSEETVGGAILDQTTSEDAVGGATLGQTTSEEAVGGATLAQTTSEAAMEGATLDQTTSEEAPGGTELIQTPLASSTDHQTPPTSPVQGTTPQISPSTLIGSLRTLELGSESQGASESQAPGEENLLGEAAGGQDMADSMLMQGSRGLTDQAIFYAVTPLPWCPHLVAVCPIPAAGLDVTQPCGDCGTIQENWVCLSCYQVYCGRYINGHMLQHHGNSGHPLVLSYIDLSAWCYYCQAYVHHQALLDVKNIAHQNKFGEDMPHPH
# [2] = molecular target: Amyloid-beta precursor protein (Homo sapiens, UniProt P05067); assay: Disaggregation of self-induced amyloid beta (1 to 42) (unknown origin) preformed fibrils at 10 uM measured after 24 hrs by thioflavin-T fluorescence assay relative to control
# Chain of Amyloid-beta precursor protein (P05067 whole entry): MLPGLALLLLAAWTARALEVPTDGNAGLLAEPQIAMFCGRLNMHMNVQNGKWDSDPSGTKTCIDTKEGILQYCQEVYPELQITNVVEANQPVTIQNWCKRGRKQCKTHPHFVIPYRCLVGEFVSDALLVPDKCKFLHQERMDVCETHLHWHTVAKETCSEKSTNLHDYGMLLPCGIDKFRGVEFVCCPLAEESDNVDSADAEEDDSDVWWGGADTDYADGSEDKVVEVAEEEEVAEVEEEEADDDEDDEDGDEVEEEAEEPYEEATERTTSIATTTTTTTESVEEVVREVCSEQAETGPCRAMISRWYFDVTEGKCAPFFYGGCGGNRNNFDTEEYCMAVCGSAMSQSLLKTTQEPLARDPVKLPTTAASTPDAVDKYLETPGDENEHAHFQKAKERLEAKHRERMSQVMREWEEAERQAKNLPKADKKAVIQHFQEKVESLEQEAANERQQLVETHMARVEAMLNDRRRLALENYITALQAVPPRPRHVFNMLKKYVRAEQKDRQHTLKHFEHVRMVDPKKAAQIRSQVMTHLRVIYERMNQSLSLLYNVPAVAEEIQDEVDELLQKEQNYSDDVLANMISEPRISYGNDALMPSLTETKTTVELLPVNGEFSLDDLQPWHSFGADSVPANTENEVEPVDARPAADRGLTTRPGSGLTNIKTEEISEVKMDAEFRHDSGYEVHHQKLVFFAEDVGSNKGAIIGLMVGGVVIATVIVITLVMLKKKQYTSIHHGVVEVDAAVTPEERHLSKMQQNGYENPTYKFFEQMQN
# Procedure, shortened: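 Aβ1-42 (10 µM) with 10 µM ThT and 1 mM EDTA in 50 mM phosphate buffer (150 mM NaCl, pH 7.4) pre-aggregated 24 h at 37 °C, 700 rpm; fluorescence read (ex 440/em 486 nm). Compound then added and incubated a further 24 h at 37 °C before re-reading. Disaggregation = (first − second reading)/first reading. Triplicate.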
# Histone deacetylase 4 = Histone deacetylase 4 (Homo sapiens, UniProt P56524); assay: Inhibition of recombinant human N-terminal GST-tagged/C-terminal His-tagged HDAC4 (627 to 1084 residues) expressed in baculovirus expression system using Boc-Lys(TFA)-AMC as substrate preincubated for 5 mins followed by substrate addition and measured after 30 mins by fluorescence assay
# Chain of Histone deacetylase 4 (P56524 whole entry, the tested form may be a part): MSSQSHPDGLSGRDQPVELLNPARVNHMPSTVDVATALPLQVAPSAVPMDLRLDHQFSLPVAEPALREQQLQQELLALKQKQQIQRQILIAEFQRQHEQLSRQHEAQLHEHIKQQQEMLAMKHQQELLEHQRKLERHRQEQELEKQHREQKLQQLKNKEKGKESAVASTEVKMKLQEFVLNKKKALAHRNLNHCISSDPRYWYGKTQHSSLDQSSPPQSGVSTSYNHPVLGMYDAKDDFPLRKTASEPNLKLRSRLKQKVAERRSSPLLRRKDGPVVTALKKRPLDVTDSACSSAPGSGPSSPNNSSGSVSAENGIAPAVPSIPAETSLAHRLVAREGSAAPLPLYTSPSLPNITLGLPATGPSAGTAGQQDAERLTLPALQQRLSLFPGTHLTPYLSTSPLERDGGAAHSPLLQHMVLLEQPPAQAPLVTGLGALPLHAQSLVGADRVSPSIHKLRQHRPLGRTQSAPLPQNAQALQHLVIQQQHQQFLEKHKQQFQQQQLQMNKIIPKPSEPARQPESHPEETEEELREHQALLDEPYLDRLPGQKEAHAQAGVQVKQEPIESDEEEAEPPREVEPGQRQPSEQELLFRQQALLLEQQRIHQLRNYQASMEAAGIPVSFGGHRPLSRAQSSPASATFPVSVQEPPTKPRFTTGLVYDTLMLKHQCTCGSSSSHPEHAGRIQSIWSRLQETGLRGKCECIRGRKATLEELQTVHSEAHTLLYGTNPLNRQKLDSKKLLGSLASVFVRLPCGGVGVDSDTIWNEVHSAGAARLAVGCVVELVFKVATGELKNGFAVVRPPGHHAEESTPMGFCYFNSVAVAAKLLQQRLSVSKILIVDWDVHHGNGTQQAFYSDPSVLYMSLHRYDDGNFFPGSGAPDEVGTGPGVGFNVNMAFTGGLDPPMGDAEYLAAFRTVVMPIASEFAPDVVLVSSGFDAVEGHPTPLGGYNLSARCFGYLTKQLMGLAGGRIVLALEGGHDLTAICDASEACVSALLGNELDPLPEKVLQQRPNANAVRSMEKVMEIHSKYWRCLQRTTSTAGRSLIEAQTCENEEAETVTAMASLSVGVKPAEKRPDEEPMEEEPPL
# [3] = Elimination rate constant in human liver microsomes at 1 uM preincubated for 3 mins followed by NADPH addition and measured up to 60 mins by LC-MS/MS analysis; format: ADME, Microsome; settings: time <=63 min
# Procedure, shortened: (§1)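 Mixed-gender human liver microsomes with test article at 1 µM final. Testosterone (5 µM) run separately as control. Mixture without cofactor equilibrated 3 min at 37 °C in a shaking water bath, then started with cofactor. Aliquots taken at 0, 10, 20, 30 and 60 min. CLint = k/P, where k is the elimination rate constant and P is the incubation protein concentration.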
# Histone deacetylase 1 = Histone deacetylase 1 (Homo sapiens, UniProt Q13547); assay: Inhibition of recombinant human C-terminal FLAG/His-tagged HDAC1 (1 to 482 residues) expressed in Sf9 insect cells using fluor de lys SIRT1 as substrate preincubated for 5 mins followed by substrate addition and measured after 30 mins by fluorescence assay
# Chain of Histone deacetylase 1 (Q13547 whole entry, the tested form may be a part): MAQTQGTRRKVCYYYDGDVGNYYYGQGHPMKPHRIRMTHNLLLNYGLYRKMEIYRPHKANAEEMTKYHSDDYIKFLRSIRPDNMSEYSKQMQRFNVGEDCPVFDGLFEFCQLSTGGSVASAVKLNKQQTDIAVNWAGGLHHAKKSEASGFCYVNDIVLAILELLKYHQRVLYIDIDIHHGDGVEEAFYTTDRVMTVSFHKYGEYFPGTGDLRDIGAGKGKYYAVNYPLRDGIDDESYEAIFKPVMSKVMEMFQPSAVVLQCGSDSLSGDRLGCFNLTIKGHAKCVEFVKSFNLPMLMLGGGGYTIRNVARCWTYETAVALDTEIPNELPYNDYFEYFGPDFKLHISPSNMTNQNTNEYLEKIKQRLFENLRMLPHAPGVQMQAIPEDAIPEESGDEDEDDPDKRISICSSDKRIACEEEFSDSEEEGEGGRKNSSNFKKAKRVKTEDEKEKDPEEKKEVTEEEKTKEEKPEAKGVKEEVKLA
# Acetylcholinesterase = Acetylcholinesterase (Homo sapiens, UniProt P22303); assay: Inhibition of recombinant human C-terminal 6His-tagged AChE (Glu32 to Leu614 residues) expressed in CHO cells using acetylthiocholine iodide as substrate preincubated for 5 mins measured after 15 mins by DTNB reagent based assay
# Chain of Acetylcholinesterase (P22303 whole entry): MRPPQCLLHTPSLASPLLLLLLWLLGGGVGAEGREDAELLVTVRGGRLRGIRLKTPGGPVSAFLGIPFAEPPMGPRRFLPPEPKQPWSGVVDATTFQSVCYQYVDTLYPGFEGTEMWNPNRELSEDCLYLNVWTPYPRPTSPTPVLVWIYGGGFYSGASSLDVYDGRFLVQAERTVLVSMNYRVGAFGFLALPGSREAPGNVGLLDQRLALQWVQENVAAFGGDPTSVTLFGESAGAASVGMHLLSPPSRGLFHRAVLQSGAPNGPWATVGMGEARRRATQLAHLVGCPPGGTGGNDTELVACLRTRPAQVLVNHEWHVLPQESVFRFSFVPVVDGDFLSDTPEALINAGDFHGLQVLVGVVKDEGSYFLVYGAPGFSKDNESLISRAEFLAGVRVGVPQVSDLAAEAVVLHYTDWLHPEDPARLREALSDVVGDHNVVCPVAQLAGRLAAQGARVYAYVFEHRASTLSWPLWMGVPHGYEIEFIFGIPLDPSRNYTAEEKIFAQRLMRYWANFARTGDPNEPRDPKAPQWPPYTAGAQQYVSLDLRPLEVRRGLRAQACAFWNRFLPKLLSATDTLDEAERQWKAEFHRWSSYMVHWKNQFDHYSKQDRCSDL
# Procedure, shortened: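 Enzyme, compounds, acetylthiocholine iodide and DTNB diluted in 100 mM phosphate buffer pH 7.4. AChE was preincubated with the compound at varying concentrations for 5 min at 37 °C. The reaction was started with 1 mM ATCI solution and run 15 min at 37 °C. 2 mM DTNB solution was then added for 5 min. Absorbance read at 412 nm. IC50 set 0.1% DMSO wells as 100% and no-enzyme wells as 0%. Run in triplicate.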
# [4] = Intrinsic clearance in human liver microsomes at 1 uM preincubated for 3 mins followed by NADPH addition and measured up to 60 mins by LC-MS/MS analysis; format: ADME, Microsome; settings: 1 h, time <=63 min; procedure, shortened: as §1
# [5] = molecular target: T1, Protein deacetylase HDAC6; assay: Inhibition of HDAC6 in […] cells assessed as increase in alpha-tubulin acetylation measured after 24 hrs by Western blot analysis; format: cell-based, Mus musculus
# [6] = molecular target: Class 1 histone deacetylase (Homo sapiens, UniProt Q13547+O15379+Q92769+Q9BY41); assay: Inhibition of class 1 HDAC in human HeLa cell nuclear extract using Boc-Lys(Ac)-AMC as substrate preincubated for 5 mins followed by substrate addition and measured after 30 mins by fluorescence assay; format: cell-based
# [7] = molecular target: Histone deacetylase 3/Nuclear receptor corepressor 2 (HDAC3/NCoR2) (Homo sapiens, UniProt O15379); assay: Inhibition of human recombinant C-terminal His-tagged HDAC3 (1 to 428 residues)/N-terminal GST-tagged NCOR2 (395 to 489 residus) expressed in baculovirus infected Sf9 insect cells using fluor de lys SIRT1 as substrate preincubated for 5 mins followed by substrate addition and measured after 30 mins by fluorescence assay
# Histone deacetylase 9 = Histone deacetylase 9 (Homo sapiens, UniProt Q9UKV0); assay: Inhibition of recombinant human C-terminal His-tagged HDAC9 (604 to 1066 residues) expressed in baculovirus infected Sf9 cells using fluorogenic HDAC 2A substrate preincubated for 5 mins followed by substrate addition and measured after 30 mins by fluorescence assay
# Chain of Histone deacetylase 9 (Q9UKV0 whole entry, the tested form may be a part): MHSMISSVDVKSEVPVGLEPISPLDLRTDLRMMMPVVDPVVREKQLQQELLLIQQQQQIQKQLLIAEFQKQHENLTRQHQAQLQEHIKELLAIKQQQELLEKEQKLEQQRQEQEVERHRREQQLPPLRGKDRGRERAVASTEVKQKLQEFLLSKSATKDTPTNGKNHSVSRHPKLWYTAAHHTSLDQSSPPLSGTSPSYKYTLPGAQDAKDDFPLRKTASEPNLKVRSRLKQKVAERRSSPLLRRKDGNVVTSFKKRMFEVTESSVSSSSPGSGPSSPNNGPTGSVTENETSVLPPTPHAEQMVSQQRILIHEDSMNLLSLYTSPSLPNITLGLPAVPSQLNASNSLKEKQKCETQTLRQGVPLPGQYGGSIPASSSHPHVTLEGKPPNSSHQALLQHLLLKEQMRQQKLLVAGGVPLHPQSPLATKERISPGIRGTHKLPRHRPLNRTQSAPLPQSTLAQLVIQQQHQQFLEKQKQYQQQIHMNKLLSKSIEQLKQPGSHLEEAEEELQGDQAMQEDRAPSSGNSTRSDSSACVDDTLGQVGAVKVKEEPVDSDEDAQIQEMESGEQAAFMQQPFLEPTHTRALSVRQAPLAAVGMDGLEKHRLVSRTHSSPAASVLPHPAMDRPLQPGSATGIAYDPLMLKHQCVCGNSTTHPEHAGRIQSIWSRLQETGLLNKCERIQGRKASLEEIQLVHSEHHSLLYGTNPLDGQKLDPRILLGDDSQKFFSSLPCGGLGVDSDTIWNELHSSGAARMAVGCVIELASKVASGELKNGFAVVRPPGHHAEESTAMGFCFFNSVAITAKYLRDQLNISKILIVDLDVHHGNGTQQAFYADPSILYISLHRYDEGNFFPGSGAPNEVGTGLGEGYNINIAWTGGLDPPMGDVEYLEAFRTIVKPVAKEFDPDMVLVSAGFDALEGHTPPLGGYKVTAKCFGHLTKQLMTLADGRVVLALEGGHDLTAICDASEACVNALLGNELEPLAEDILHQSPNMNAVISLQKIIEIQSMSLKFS
Compound,IC50 [1],inhibition [2],IC50 (Histone deacetylase 4),"k el at 1 h, 1 µM [3]",IC50 (Histone deacetylase 1),IC50 (Acetylcholinesterase),CLint [4],EC50 [5],IC50 [6],IC50 [7],IC50 (Histone deacetylase 9)
O=C(NO)c1ccc(Nc2c3ccccc3nc3ccc(Br)cc23)cc1,0.026 µM,70%,7.85 µM,0.000305 s⁻¹,0.09 µM,0.88 µM,36.6 µL/min/mg,8 µM,0.16 µM,0.33 µM,5.51 µM
O=C(NO)c1ccc(Nc2c3ccccc3nc3ccccc23)cc1,0.025 µM,41%,2.24 µM,0.00034 s⁻¹,0.34 µM,0.72 µM,40.7 µL/min/mg,8 µM,0.55 µM,1.22 µM,0.57 µM
